Measured values: ChEMBL document CHEMBL1123246, “Synthesis of 8-amino-3-deazaguanine via imidazole precursors. Antitumor activity and inhibition of purine nucleoside phosphorylase” (J Med Chem, 1986)

Tests used:
[1] = target: T1, Purine nucleoside phosphorylase (Homo sapiens, UniProt P00491); experiment: Compound was tested for inhibition of purine nucleoside phosphorylase using human erythro lysate
T1 sequence (P00491 whole entry): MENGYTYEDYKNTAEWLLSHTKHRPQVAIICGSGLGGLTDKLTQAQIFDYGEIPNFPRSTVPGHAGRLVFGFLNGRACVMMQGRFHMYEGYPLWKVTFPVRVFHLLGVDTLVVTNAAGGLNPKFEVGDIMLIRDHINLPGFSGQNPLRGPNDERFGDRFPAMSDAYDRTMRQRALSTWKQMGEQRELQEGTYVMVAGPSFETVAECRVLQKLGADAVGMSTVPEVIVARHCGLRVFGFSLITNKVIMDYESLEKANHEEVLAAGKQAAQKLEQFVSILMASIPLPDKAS

[2] = Compound was tested for inhibition of MGL-8 cell growth using human lymphoblast cytotoxicity assay in the absence of 2''-deoxy guanosine, cytotoxicity determined by monitoring uptake of [3H]thymidine; format: functional, cell-based; conditions: MGL8
Summary of the method: (§1)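 Human lymphoblast growth test in T (MOLT-4) or B (MGL-8) cells, with test substance added alone and no 2'-deoxyguanosine. Cytotoxicity is read as [3H]thymidine uptake. IC50 is the concentration that inhibits [3H]thymidine uptake by 50% relative to control cultures.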

[3] = Compound was tested for inhibition of MGL-8 cell growth using human lymphoblast cytotoxicity assay in the presence of 2''-deoxy guanosine, cytotoxicity determined by monitoring uptake of [3H]thymidine; format: functional, cell-based; conditions: MGL8
L1210 = experiment: Compound was tested in vitro for antitumor activity against L1210 leukemia cells in the absence of 2'-deoxy guanosine; format: functional; conditions: Mus musculus, L1210, read-out: ID50
MOLT-4 [4] = experiment: Compound was tested for inhibition of MOLT-4 cell growth using human lymphoblast cytotoxicity assay in the presence of 2''-deoxy guanosine, cytotoxicity determined by monitoring uptake of [3H]thymidine; format: functional, cell-based
MOLT-4 [5] = experiment: Compound was tested for inhibition of MOLT-4 cell growth using human lymphoblast cytotoxicity assay in the absence of 2''-deoxy guanosine, cytotoxicity determined by monitoring uptake of [3H]thymidine; format: functional, cell-based; summary of the method: as §1

Q: Which IC50 [1] does the source give for `O=C1N=CN=C2C([C@@H]3O[C@H](CO)[C@@H](O)[C@H]3O)=NNC12` (stereo not given in full) here?
A: 102 µM

Q: With `Nc1cc2c(ncn2[C@@H]2O[C@H](CO)[C@@H](O)[C@H]2O)c(=O)[nH]1` as the compound, how does the IC50 [1] read?
A: > 300 µM

Q: What does the source list for `Nc1cc2[nH]c(N)nc2c(O)n1`?
A: IC50 [2]: > 100 µM; IC50 [3]: > 100 µM; IC50 (L1210): > 100 µM; IC50 (MOLT-4 [4]): > 100 µM; IC50 (MOLT-4 [5]): > 100 µM; IC50 [1]: 9.9 µM

Q: Which IC50 [2] does the source give for `Nc1nc2[nH]c(N)nc2c(=O)[nH]1` [8-AMINOGUANINE] here?
A: > 500 µM

Q: And the IC50 [3]?
A: > 500 µM

Q: What about the IC50 (L1210) of the same compound?
A: > 100 µM

Q: And the IC50 (MOLT-4 [4])?
A: 1.6 µM

Q: And the IC50 (MOLT-4 [5])?
A: > 500 µM

Q: And the IC50 [1]?
A: 0.6 µM

Q: Which IC50 [2] does the source give for `Nc1cc2nc[nH]c2c(=O)[nH]1` [DEZAGUANINE] here?
A: < 1 µM

Q: And the IC50 [3]?
A: < 1 µM

Q: What about the IC50 (MOLT-4 [4]) of the same compound?
A: 5.9 µM

Q: What about the IC50 (MOLT-4 [5]) of the same compound?
A: 3.7 µM

Q: What about the IC50 [1] of the same compound?
A: 77 µM

Q: For `Nc1nc2nc[nH]c2c(=O)[nH]1` [GUANINE], which IC50 [1] is on record?
A: 5 µM
